Kir21 block: blocks the mouse Kir2.1 inward-rectifier potassium channel. HEK293-Kir2.1, FluxOR thallium flux fluorescence; stronger effect = lower value. B-score at 10 µM. 0.85% of 310,000 active;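 active = fluorescence ratio B-score at or below minus 3 SD of library scores, with starting-brightness B-score within 2 SD, cut at about -4.2 in these data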;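 note: channel flux triggered by added potassium and thallium sulfate stimulus; B-score of peak minus minimum fluorescence over baseline after thallium stimulus; more negative B-score means stronger Kir2.1 block with less thallium influx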
KCNQ1 block: blocks the human KCNQ1 potassium channel. P51787. CHO-K1 KCNQ1, FluxOR thallium flux fluorescence; stronger effect = higher value. B-score at 10 µM. 1.3% of 310,000 active;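 active = compounds whose thallium flux B-score, printed positive for inhibition, exceeds three library SD while starting fluorescence stays within three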;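 note: channel opened by potassium depolarization with thallium stimulus after 20 min compound exposure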
Target sequence (P51787 whole entry, looked up): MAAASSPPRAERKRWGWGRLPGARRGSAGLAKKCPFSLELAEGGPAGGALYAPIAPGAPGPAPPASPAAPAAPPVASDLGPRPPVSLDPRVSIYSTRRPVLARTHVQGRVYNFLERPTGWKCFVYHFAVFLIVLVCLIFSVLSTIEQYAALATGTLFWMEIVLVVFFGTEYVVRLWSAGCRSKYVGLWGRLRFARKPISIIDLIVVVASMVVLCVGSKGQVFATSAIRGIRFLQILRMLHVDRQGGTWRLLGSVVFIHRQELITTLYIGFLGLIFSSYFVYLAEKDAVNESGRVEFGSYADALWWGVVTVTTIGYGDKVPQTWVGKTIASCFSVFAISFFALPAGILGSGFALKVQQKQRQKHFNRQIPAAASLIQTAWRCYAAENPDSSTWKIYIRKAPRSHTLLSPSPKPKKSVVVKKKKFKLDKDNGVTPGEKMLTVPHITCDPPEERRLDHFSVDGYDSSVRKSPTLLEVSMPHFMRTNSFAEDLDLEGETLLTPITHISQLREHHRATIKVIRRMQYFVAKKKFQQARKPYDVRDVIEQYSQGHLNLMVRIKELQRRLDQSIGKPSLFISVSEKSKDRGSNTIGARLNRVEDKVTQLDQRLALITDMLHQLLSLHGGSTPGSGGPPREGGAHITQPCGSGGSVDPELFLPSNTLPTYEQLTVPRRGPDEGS
hERG rescue: shields human hERG channel from block by proarrhythmic agents; 0.51% of 310,000 active; CHO-hERG, FluxOR thallium flux, dofetilide IC70 present; activation (rescue from dofetilide block), less the hit threshold, % at 10 µM; Q12809;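 active = activation above the mean of controls blocked by dofetilide plus 5 SD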;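 note: thallium influx through hERG after potassium depolarization seen as dye fluorescence rise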
KCNQ1 pot: potentiates or activates the human KCNQ1 potassium channel. P51787. 0.35% of 310,000 active. CHO-K1 KCNQ1, thallium flux FluxOR fluorescence; stronger effect = higher value. B-score at 10 µM;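 active = fluorescence ratio B-score, a plate-corrected score, at least three library SD, with initial intensity B-score within 5 SD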
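Schedule – 37 °C overnight plating, 90-min dark dye load, 20-min compound pretreatment · System – stable KCNQ1 CHO-K1 line · Probe or stimulus – thallium- and potassium-containing depolarizing buffer · Measured by – kinetic FluxOR fluorescence, 10 s baseline plus 110 s post-stimulus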
KCNK3 block: human KCNK3 channel inhibition, primary screen. B-score at 10 µM. AID 602410. O14649. 0.84% of 340,000 active. CHO-KCNK3 thallium flux, FluxOR fluorescence; stronger effect = lower value;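 active = B-score under library mean minus 4 SD, starting fluorescence ratio at most library mean plus 5 SD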;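 note: more negative B-score means stronger inhibition of thallium flux through KCNK3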
KCNK9 inh: inhibitors of human KCNK9 two-pore domain potassium channel; Q9NPC2; HEK293 KCNK9, FluxOR thallium flux fluorescence; stronger effect = lower value; B-score at 10 µM; 1.2% of 310,000 active; AID 488922;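 active = ratio B-score over 3 SD below the library mean, with starting fluorescence within 5 SD of its mean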;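 note: negative B-score means less thallium flux so channel inhibition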
KCNK9 inh conf: human KCNK9 inhibitor confirmation | inhibition, % at 10 µM | 43% of 4,900 active | shares compounds with KCNK9 inh | HEK293 KCNK9 cells, FluxOR thallium flux fluorescence;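 active = thallium signal inhibited by more than 5 SD of the compound-free buffer control wells, on both duplicate plates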
Kir2-1 spec: tests whether KCNK9 modulators also affect mouse Kir2.1; inhibition, % at 10 µM; shares compounds with KCNK9 inh; AID 492993; Kir2.1 cells, FluxOR thallium flux fluorescence; 4% of 4,900 active;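 active = thallium signal drop more than 5 SD beyond the mean of the no-compound control wells, seen in both duplicate plates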;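 note: signal is fluorescence rise after thallium addition divided by baseline fluorescence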
KCNK9 uninduced: non-induced cell nonspecific activity of KCNK9 modulators; shares compounds with KCNK9 inh; non-induced KCNK9-HEK293, FluxOR thallium flux; inhibition, % at 10 µM; 40% of 4,900 active;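 active = thallium signal drop beyond 5 SD of the untreated control mean, on both duplicate plates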
KCNK3 confirm: confirmation of human KCNK3 two-pore domain potassium channel inhibitors; shares compounds with KCNK3 block; CHO-KCNK3 thallium flux, FluxOR fluorescence; 0% buffer, 100% carvedilol maximal block; ratio percent of control, % at 10 µM; 99% of 2,400 active;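 active = ratio percent of control, averaged over triplicates, above buffer control mean plus 5 SD, cut at about 64% in these data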;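 note: ratio is the fluorescence rise from min to max over baseline after thallium stimulus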
KCNK3 uninduced: counter-screen for KCNK3 inhibitors: effect in non-induced cells; shares compounds with KCNK3 block; non-induced KCNK3 parental cells, FluxOR thallium flux; stronger effect = lower value; thallium flux ratio (lower = more inhibition) at 10 µM; 40% of 2,400 active;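 active = thallium flux ratio, averaged over three wells, more than 5 SD below the buffer control mean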;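 note: host cells are CHO cells without KCNK3 induction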
Hits are given with their value; . = inactive; / = no result given. This is a sample that favours compounds with a hit; in the whole collection about 3.8% have one here.

SMILES	Kir21 block	KCNQ1 block	hERG rescue	KCNQ1 pot	KCNK3 block	KCNK9 inh	KCNK9 inh conf	Kir2-1 spec	KCNK9 uninduced	KCNK3 confirm	KCNK3 uninduced
O=C(OCCCCOC(=O)c1ccccc1)c1ccccc1	.	.	.	.	.	.	/	/	/	/	/
Cc1cccc(NC(=O)Nc2ccc(S(N)(=O)=O)cc2)c1	.	.	.	.	.	.	/	/	/	/	/
Cc1cc(C)nc(NC(=NCCc2c[nH]c3ccccc23)NC(=O)c2ccco2)n1	.	.	.	.	-9.01	-15.2	30.0%	.	.	134.7	0.152
O=C(Nc1cccc(-c2nnc(-c3ccccc3)o2)c1)C1CCCCC1	.	.	.	.	-10.9	-8.77	34.0%	.	30.0%	95.7	.
COC(=O)c1c(C(=O)OC)c(-c2ccc(Cl)c(Cl)c2)n2c1CCC2	.	.	.	.	.	-8.15	32.5%	.	31.5%	92.3	.
O=c1nc2s/c(=C\c3ccc(-c4ccccc4[N+](=O)[O-])o3)c(=O)n2nc1-c1ccccc1	.	.	.	.	.	.	/	/	/	/	/
CCCn1cc(S(=O)(=O)c2ccccc2)c(=O)c2cc(F)c(N3CCN(C)CC3)cc21	.	.	.	.	.	.	/	/	/	/	/
O=S(=O)(NC1CCCCC1N1CCN(c2cccc(Cl)c2)CC1)c1ccccc1 (centres undefined)	.	.	.	.	-10.3	-13.4	57.0%	.	41.5%	107.3	.
C=CCNCCOc1c(C)cc(C)cc1Cl	.	.	.	.	.	.	/	/	/	/	/
CCC(Oc1ccccc1)C(=O)Nc1ccccc1N1CCCC1 (centres undefined)	-5.5	.	.	.	-13	-11	59%	45%	74%	111	.
CCOC(=O)c1c(NC(=O)Cn2nc(C(F)F)cc2C(F)F)sc(C)c1C	.	.	.	.	-13.4	-10.2	57.0%	.	46.5%	107.3	.
COc1ccc(NC(=O)c2cn(CCC#N)nc2-c2cc3ccccc3o2)cc1	.	.	.	.	.	.	/	/	/	/	/
COc1ccc(OC)c2c1C(=O)C(Cl)=C(Cl)C2=O	-4.35	10	.	.	-8.87	-9.76	58.0%	41.0%	87.0%	150.7	0.089
CN(c1cccc(NC(=O)CN(c2ccc(C34CC5CC(CC(C5)C3)C4)cc2)S(C)(=O)=O)c1)S(C)(=O)=O	.	.	.	.	.	.	/	/	/	/	/
Cc1ccc(Cl)c(OCCN2CCc3ccccc3C2)c1	.	.	.	.	.	.	.	.	.	/	/
Cc1ccc(C)c(CN2CCCN(Cc3cc(C)ccc3C)S2(=O)=O)c1	.	.	.	.	-10.7	-18.8	75.5%	.	41.0%	87.0	.
O=C(CSc1nnc(-c2ccc(F)cc2)c2ccccc12)NCC1CCCO1 (centres undefined)	.	.	.	.	.	.	/	/	/	/	/
COCCn1c(SCc2ccc(OC)c(F)c2)nc2ccccc2c1=O	.	.	.	.	-12	-16	79%	.	64%	106	.
O=C(N/N=C/c1ccc(N2CCOCC2)cc1)c1ccccc1OCCOc1ccccc1	.	7	.	.	-11.4	-11.9	30.0%	.	26.0%	101.3	.
CCOC(=O)c1nnc(-c2ccccc2)nc1NCc1ccc(Cl)cc1	.	.	.	.	-9.7	-10	38%	.	43%	97	0.14
CC(C)(C)c1ccc(OCCNCc2ccccc2)cc1	.	.	.	.	.	.	/	/	/	/	/
CN(C)c1cccc(C(=O)OCC(=O)N2CCc3ccccc3C2)c1	.	.	.	.	.	.	.	.	.	/	/
COc1ccc(CCNCC(O)COc2cccc(Br)c2)cc1OC (centres undefined)	.	.	.	.	.	.	/	/	/	/	/
Clc1ccc(CSc2snnc2-c2ccccc2)cc1	.	.	.	.	-12.1	-8.57	30.5%	.	45.0%	96.3	.
COc1cc(OC)c(CN2CCN(c3ccc(F)cc3)CC2)cc1Br	.	.	.	.	.	.	.	.	.	/	/
SMILES	Kir21 block	KCNQ1 block	hERG rescue	KCNQ1 pot	KCNK3 block	KCNK9 inh	KCNK9 inh conf	Kir2-1 spec	KCNK9 uninduced	KCNK3 confirm	KCNK3 uninduced
Cc1cc(Nc2ccc(Cl)cc2)n(-c2cccc(Cl)c2)n1	.	.	.	.	-8.96	-8.15	49.5%	.	32.5%	149.3	0.146
COC(=O)C1=C(C)N(Cc2ccccc2)C(=O)N[C@H]1c1cccc(F)c1	.	.	.	.	.	.	/	/	/	/	/
CCOc1cccc2sc(N(CCN(C)C)C(=O)c3ccc4ccccc4c3)nc12	.	.	.	.	-9.6	-9.4	36%	.	.	118	.
CC(C)OC(=O)c1cn(-c2ccccc2)nc1-c1ccc2c(c1)OCCO2	.	.	.	.	.	.	.	.	.	/	/
O=C(Nc1cccc(NC(=O)c2ccco2)c1)c1cccc(Br)c1	.	.	.	.	-13.3	-10.5	59.0%	.	.	100.0	.
CCOC(=O)C(C)Sc1cc(CS(=O)(=O)c2ccccc2)nc(-c2ccccc2)n1 (centres undefined)	.	.	.	.	-8.76	-10.3	58.0%	.	28.0%	125.0	.
NC(=O)c1ccccc1NC(=O)c1ccccc1Cl	.	.	.	.	.	.	/	/	/	/	/
CC(=O)N1CCN(C(=O)c2cc(S(=O)(=O)N3CCN(c4ccccc4)CC3)ccc2Cl)CC1	/	/	/	/	.	/	/	/	/	/	/
COc1cc(C(=O)Nn2cnnc2)ccc1OC(F)F	.	.	.	.	.	.	/	/	/	/	/
CC1(C)Cc2cccc(C(=O)Nc3ccc(Cl)cc3)c2O1	.	.	.	.	-12	-11	46%	.	.	89	0.16
CCCCOc1ccc(C(=O)N/N=C/c2cn[nH]c2-c2ccc(OC)c(OC)c2)cc1	.	.	.	.	.	.	/	/	/	/	/
CC(Cc1cccs1)NC(=O)Nc1ccc(Cl)c(Cl)c1 (centres undefined)	.	.	.	.	-13	-16	62%	.	42%	110	0.16
COc1ccc(NC(=O)CN(C)C(=O)c2ccc(NS(=O)(=O)c3ccc4[nH]c(=O)[nH]c4c3)cc2)cc1	.	.	.	.	.	.	/	/	/	/	/
O=C(COC(=O)c1ccccc1NC(=O)c1ccccc1)c1ccc([N+](=O)[O-])cc1	.	.	.	.	-9.62	-13.9	73.0%	.	33.5%	104.0	.
Cc1cccc(NC(=O)CNC(=O)COc2cc(F)ccc2[N+](=O)[O-])c1C	.	.	.	.	.	.	/	/	/	/	/

High-throughput results deposited in PubChem by Johns Hopkins Ion Channel Center.
